A selection: hits, their analogues and other compounds. The true share with any hit is near 4%.
OX1R antag-1 – human HCRTR1 antagonism; CHO/OX1R cells, Fluo-8 calcium fluorescence, orexin A; 330,000 compounds, 0.43% hits; inhibition, % at 5 µM; O43613;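 active means inhibition above its plate's threshold, mean inhibition of all tested compounds on the plate plus 3 SD, cut at about 37% in these data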;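 further: 0% = orexin A challenge wells and 100% = SB-334867-A antagonist wells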
Target sequence (O43613 whole entry, looked up): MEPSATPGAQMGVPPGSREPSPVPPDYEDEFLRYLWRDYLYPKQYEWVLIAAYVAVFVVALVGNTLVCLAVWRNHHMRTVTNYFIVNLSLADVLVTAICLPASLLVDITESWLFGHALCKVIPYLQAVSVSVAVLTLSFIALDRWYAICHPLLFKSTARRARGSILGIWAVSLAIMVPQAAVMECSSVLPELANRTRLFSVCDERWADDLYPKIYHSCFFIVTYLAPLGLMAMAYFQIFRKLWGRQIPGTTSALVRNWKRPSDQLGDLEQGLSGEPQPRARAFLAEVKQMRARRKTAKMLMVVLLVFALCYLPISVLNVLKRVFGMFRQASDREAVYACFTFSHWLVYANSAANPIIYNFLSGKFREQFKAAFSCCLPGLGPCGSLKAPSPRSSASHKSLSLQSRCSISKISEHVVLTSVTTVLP
TAAR1 antag – antagonists of human TAAR1. Q96RJ0. CHO RD-HGA16 TAAR1, Fluo-8 calcium fluorescence, antagonist. inhibition, % at 3 µM. 360,000 compounds, 1.5% hits. AID 624466;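 active means inhibition above a per-plate cutoff, the mean inhibition of test compounds on that plate plus 3 SD, cut at about 49% in these data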;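 further: 0% = DMSO plus EC80 beta-PEA response and 100% = DMSO alone without agonist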
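Assay system: RD-HGA16 CHO cells with stable hTAAR1 and Gα16 / Reagent: EC80 β-phenethylamine stimulus / Doses: 3 µM, single point / Timing: dye loading 75 min at 37 °C, then 30 min room temperature / Measured by: Fluo-8 intracellular calcium dye fluorescence, real-time kinetic reads / Controls: vehicle wells and EC80 agonist wells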
OX1R antag-2 – antagonists of human orexin 1 receptor (OX1R); AID 485270; O43613; OX1R-expressing cells, FRET antagonist read-out; inhibition, % at 6.6 µM; 330,000 compounds, 1.8% hits; in the data active means inhibition mostly above about 38%, no sharp cut-off; inactive means mostly below about 40%;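 further: 0% = agonist challenge alone and 100% = reference antagonist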
TAAR1 agonist – agonists of human TAAR1. Q96RJ0. CHO RD-HGA16 TAAR1, Fluo-8 calcium fluorescence; vehicle wells 0%, saturating PEA agonist 100%. activation, % at 3 µM. 360,000 compounds, 0.99% hits;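 active means activation above the mean activation of all test compounds in the run plus 3 SD, cut at about 38% in these data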
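System: CHO-derived RD-HGA16 cells with stable Gα16 and human TAAR1 / Times: 17-24 h plating, Fluo-8 75 min 37 °C, 30 min RT / Technique: calcium-sensitive Fluo-8 signal, excitation 470-495, emission 515-575 nm / Measure: % activation relative to PEA EC100 response / Benchmarks: DMSO and PEA EC100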
CHO parental Ca – signal in parental CHO cells, OX1R antagonist counter-screen. inhibition, % at 5.6 µM. parental CHO-K1, ATP-induced calcium, Fluo-8 fluorescence. 330,000 compounds, 0.63% hits;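 active means inhibition above that plate's mean sample inhibition plus 3 SD, cut at about 26% in these data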;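 further: 0% = ATP-challenged DMSO wells and 100% = DMSO wells without ATP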
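Assay system – parental CHO cells · Reagent – ATP stimulus · Detection – intracellular calcium via Fluo-8 no-wash fluorescent dye · Evaluation – percent inhibition of ATP-evoked calcium rise, normalized to controls · Controls – ATP wells versus no-ATP DMSO wells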
* marks the source's active call; other numbers are inactive results.

O=C(COC(=O)COc1ccccc1)Nc1cccc([N+](=O)[O-])c1 was read as OX1R antag-1 -9, TAAR1 antag -14, OX1R antag-2 25, TAAR1 agonist 2 and CHO parental Ca -2.
`Cc1c(=O)n(OCc2cccc(F)c2)c2ccccc2[n+]1[O-]` gave OX1R antag-1 -17, TAAR1 antag 1, OX1R antag-2 42*, TAAR1 agonist 3 and CHO parental Ca -13.
`COc1ccc(OC)c(C2=NS(=O)(=O)N(C)C(C(=O)NCc3cccs3)=C2)c1` gave OX1R antag-1 -10, TAAR1 antag 26, OX1R antag-2 11, TAAR1 agonist 43* and CHO parental Ca -11.
COc1cc(CNn2c(C)n[nH]c2=S)cc(Cl)c1OCc1ccc(F)cc1 was read as OX1R antag-1 45*, TAAR1 antag -4, OX1R antag-2 16, TAAR1 agonist 3 and CHO parental Ca 35*.
`COc1ccc(-c2noc(C3CCCN(S(=O)(=O)c4cccc(Cl)c4C)C3)n2)cc1OC` (stereo not given) gave OX1R antag-1 4, TAAR1 antag 22, OX1R antag-2 45*, TAAR1 agonist 8 and CHO parental Ca -30.
For CC(C)(C)OC(=O)NCCCCCNC(=O)c1[nH]cnc1C(=O)N[C@@H](Cc1ccccc1)C(=O)OCc1ccccc1 the results were OX1R antag-1 73*, TAAR1 antag 54*, OX1R antag-2 8, TAAR1 agonist 13 and CHO parental Ca 47*.
COc1cccc(CN(C)C(=O)c2cc(COc3c(F)cccc3F)on2)c1 was read as OX1R antag-1 -19, TAAR1 antag 0, OX1R antag-2 26, TAAR1 agonist 3 and CHO parental Ca -10.
Screening COCCCNC(=S)N(Cc1cccnc1)Cc1ccc(OC)c(OC)c1 returned OX1R antag-1 -5, TAAR1 antag -2, OX1R antag-2 10, TAAR1 agonist 2 and CHO parental Ca -5.
`Cc1nnc(SCC(=O)Nc2ccccc2NC(=O)CSc2nnc(C)s2)s1` gave OX1R antag-1 -3, TAAR1 antag 0, OX1R antag-2 0, TAAR1 agonist 2 and CHO parental Ca -10.
COc1cc2cnc(-c3ccsc3)cc2cc1OC was read as OX1R antag-1 -27, TAAR1 antag 12, OX1R antag-2 14, TAAR1 agonist 5 and CHO parental Ca -11.
`O=C(COC(=O)c1cccc(C(F)(F)F)c1)NCc1ccc(Cl)cc1` gave OX1R antag-1 0, TAAR1 antag -16, OX1R antag-2 12, TAAR1 agonist 0 and CHO parental Ca 0.
Screening COC(=O)[C@@]1(Sc2ccc(C)cc2)CC(=O)N(c2ccc(Cl)cc2)[C@@H]1c1ccccc1 returned TAAR1 antag 48 and TAAR1 agonist 1.
Screening CCOC(=O)c1oc2cccc(O)c2c1C returned OX1R antag-1 -14, TAAR1 antag 8, OX1R antag-2 39*, TAAR1 agonist 7 and CHO parental Ca -5.
Screening CC(O)CNc1nc2sc3c(c2c(=O)n1CCc1ccccc1)CCCCC3 (stereo not given) returned OX1R antag-1 -22, TAAR1 antag 30, OX1R antag-2 7, TAAR1 agonist 4 and CHO parental Ca -10.
`O=C(NCc1ccccc1)[C@H]1CCCN1` gave TAAR1 antag -10 and TAAR1 agonist 1.
Screening CCc1cccc(C)c1NC(=O)CCNC(=O)c1cccc(C)c1 returned OX1R antag-1 -17, TAAR1 antag -4, OX1R antag-2 20, TAAR1 agonist -2 and CHO parental Ca -10.
`Nc1cc(C(=O)O)c(N)c2c1C(=O)c1ccccc1C2=O` gave OX1R antag-1 5, OX1R antag-2 115* and CHO parental Ca -3.
Screening CN1CCN(c2nc3c(c(=O)n(C)c(=O)n3C)n2Cc2cccc3ccccc23)CC1 returned OX1R antag-1 -38, TAAR1 antag -24, OX1R antag-2 4, TAAR1 agonist 6 and CHO parental Ca -15.
Cc1ccc(-c2cc(C(=O)NCCc3ccc(S(N)(=O)=O)cc3)c3ccccc3n2)cc1 was read as OX1R antag-1 2, TAAR1 antag 51*, OX1R antag-2 24, TAAR1 agonist 6 and CHO parental Ca -7.
Screening CCCCCCCCOC(=O)c1c(CSC(=N)N)n(C)c2cc(Br)c(OC(C)=O)cc12 returned OX1R antag-1 -16, TAAR1 antag -16, OX1R antag-2 5, TAAR1 agonist 90* and CHO parental Ca 3.
`O=C(Nc1ccc(S(=O)(=O)N2CCOCC2)cc1)c1cc(-c2cc(Cl)ccc2O)n[nH]1` gave OX1R antag-1 2, TAAR1 antag 56*, OX1R antag-2 16, TAAR1 agonist 20 and CHO parental Ca 13.
For COc1ccc(N(C)S(=O)(=O)c2cccc(C(=O)OCC(=O)NCc3ccccc3OC)c2)cc1 the results were OX1R antag-1 2, TAAR1 antag 57*, OX1R antag-2 33, TAAR1 agonist 11 and CHO parental Ca 14.
`O=C(Cc1ccccc1Cl)Nc1nc2ccccc2[nH]1` gave OX1R antag-1 -18, TAAR1 antag -13, OX1R antag-2 18, TAAR1 agonist 7 and CHO parental Ca -12.
Screening COc1cc(C(=O)Oc2cccc(Nc3ncnc4ccccc34)c2)cc(OC)c1OC returned OX1R antag-1 64*, TAAR1 antag 82*, OX1R antag-2 56*, TAAR1 agonist 13 and CHO parental Ca 43*.
For O=C(O)c1cccc(N2C(=O)c3cc([N+](=O)[O-])cc4cc([N+](=O)[O-])cc(c34)C2=O)c1 the results were OX1R antag-1 1, TAAR1 antag -16, OX1R antag-2 96*, TAAR1 agonist 0 and CHO parental Ca -4.
Screening COc1ccc(OCC(=O)Nc2cccc(NC(=O)COc3ccc(OC)cc3)n2)cc1 returned OX1R antag-1 -25, TAAR1 antag 32, OX1R antag-2 17, TAAR1 agonist 14 and CHO parental Ca -14.
O=C(CSCc1ccc(Cl)cc1)Nc1cc([N+](=O)[O-])ccc1O was read as OX1R antag-1 14, TAAR1 antag 30, OX1R antag-2 105*, TAAR1 agonist 11 and CHO parental Ca 5.
`CC1(C(=O)N2CC3(CC(c4cccc([N+](=O)[O-])c4)=NO3)C[C@H]2C(=O)NCC(N)=O)CC1` (stereo not given in full) gave OX1R antag-1 -6, TAAR1 antag 8, OX1R antag-2 48*, TAAR1 agonist 1 and CHO parental Ca -2.
Oc1c(CN2CCCC(C(F)(F)F)C2)cc(Cl)c2ccccc12 (stereo not given) was read as OX1R antag-1 0, TAAR1 antag -7, OX1R antag-2 17, TAAR1 agonist 33 and CHO parental Ca -2.
`CC(C)C(=O)N1CCN(c2ccc(NC(=O)c3ccc([N+](=O)[O-])o3)cc2)CC1` gave OX1R antag-1 -9, TAAR1 antag 18, OX1R antag-2 46*, TAAR1 agonist 3 and CHO parental Ca -2.
O=C(C[C@H]1C/C=C\C[C@@H](Cc2ccc(F)cc2)C(=O)O[C@@H](c2ccccc2)CNC1=O)NCCO was read as OX1R antag-1 1, TAAR1 antag 22, OX1R antag-2 19, TAAR1 agonist 3 and CHO parental Ca 5.
`CCOCCn1ccc2c(OCC(=O)Nc3ccccc3F)cccc2c1=O` gave OX1R antag-1 -13, TAAR1 antag -17, OX1R antag-2 27, TAAR1 agonist 5 and CHO parental Ca 14.

Source: PubChem
